# VIM-2 inh – blocks Pseudomonas aeruginosa VIM-2 metallo-beta-lactamase. purified VIM-2, nitrocefin hydrolysis, epi-absorbance fluorescence. inhibition, % at 5.6 µM. actives 0.89% (n = 290,000);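 active = inhibition above the mean of all tested compounds plus 3 SD, cutoff set per screening run, cut at about 7.5% in these data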;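 also: red hydrolysis product quenches plate fluorescence so inhibitors raise well fluorescence; 0% = enzyme with DMSO and 100% = DMSO without enzyme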
# CHT block – inhibits the human high affinity choline transporter; Q9GZV3; CHT-expressing cells, membrane potential dye, choline response; active compounds read low; B-score at 10 µM; actives 0.86% (n = 310,000);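 active = B-score over 3 SD under the library average, and starting fluorescence ratio not unusually high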;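 also: choline stimulus applied at its EC90 after an EC20 pre-addition; B-score computed on integrated fluorescence ratio after choline addition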
# IMP-1 inhibitor – inhibitors of Pseudomonas aeruginosa IMP-1 metallo-beta-lactamase. purified IMP-1, nitrocefin hydrolysis, epi-absorbance fluorescence. inhibition, % at 5.6 µM. actives 0.45% (n = 290,000). AID 1556;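 active = inhibition above the mean plus 3 SD of all compounds in the same screening run, cut at about 4.5% in these data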;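 also: 0% = IMP-1 with DMSO and 100% = DMSO wells lacking enzyme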
#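 System: purified IMP-1; amount: IMP-1 0.2 nM before substrate addition; compound: single dose, 5.6 µM; times: 25 °C, 15 min preincubation, 25 min reaction; signal: Epi-absorbance via hydrolysed-nitrocefin quenching of white-plate fluorescence, 480/530 nm, EDTA stop; benchmarks: DMSO with and without IMP-1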
# ANO1 block – inhibitors of mouse TMEM16A calcium-activated chloride channel; HEK293 TMEM16A/YFP iodide influx fluorescence, ionomycin; normalized B-score (activity score, 25-100; higher = stronger inhibition) at 10 µM; actives 1.2% (n = 310,000); AID 588511;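 active = ratio plate-corrected score three or more library SD toward inhibition, starting fluorescence score within five deviations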;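 also: score derived from kinetic fluorescence span divided by baseline fluorescence per well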
# Target sequence (Q8BHY3 whole entry, looked up): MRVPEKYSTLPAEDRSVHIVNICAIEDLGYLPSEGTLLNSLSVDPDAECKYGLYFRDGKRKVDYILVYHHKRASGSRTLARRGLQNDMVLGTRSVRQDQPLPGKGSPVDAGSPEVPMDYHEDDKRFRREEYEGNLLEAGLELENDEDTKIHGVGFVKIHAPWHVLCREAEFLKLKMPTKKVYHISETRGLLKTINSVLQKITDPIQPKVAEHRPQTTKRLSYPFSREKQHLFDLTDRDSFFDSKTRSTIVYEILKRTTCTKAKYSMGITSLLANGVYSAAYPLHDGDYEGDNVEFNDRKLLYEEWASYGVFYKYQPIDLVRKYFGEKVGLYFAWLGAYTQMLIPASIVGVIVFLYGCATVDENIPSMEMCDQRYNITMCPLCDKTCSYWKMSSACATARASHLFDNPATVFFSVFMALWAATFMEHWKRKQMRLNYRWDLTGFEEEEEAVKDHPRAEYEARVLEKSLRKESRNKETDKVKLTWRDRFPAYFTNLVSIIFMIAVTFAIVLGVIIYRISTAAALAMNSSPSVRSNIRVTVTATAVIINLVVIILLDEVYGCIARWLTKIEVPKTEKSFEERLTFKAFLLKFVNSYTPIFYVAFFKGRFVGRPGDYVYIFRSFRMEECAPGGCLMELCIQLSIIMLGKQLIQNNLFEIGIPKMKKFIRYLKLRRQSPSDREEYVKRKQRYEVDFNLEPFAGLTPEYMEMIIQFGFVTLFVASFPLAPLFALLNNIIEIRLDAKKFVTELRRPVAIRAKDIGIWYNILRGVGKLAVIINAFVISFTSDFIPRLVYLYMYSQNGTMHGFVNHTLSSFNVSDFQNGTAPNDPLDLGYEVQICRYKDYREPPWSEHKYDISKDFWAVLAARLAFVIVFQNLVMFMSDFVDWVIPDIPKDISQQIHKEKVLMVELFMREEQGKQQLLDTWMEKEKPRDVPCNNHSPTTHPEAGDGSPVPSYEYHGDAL
# CHT allo act – allosterically activates the human high affinity choline transporter | Q9GZV3 | CHT-expressing cells, membrane potential dye, choline EC20; active compounds read high; LV-AA mutant CHT in HEK293 cells | B-score at 10 µM | actives 0.49% (n = 310,000);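 active = initial fluorescence not abnormally high and integrated response B-score, plate-corrected, over 3 SD above library mean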
# ANO1 activ – activates or potentiates the mouse TMEM16A chloride channel | HEK293 TMEM16A/YFP-H148Q/I152L, iodide quench fluorescence; active compounds read low | B-score at 10 µM | actives 0.3% (n = 340,000) | AID 623877;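 active = fluorescence-ratio B-score plate-corrected deviation score at least 3 library SD below zero, with starting fluorescence score within 5 deviations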;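 also: channel opened by trigger with iodide after compound preincubation; score built on the fluorescence ratio of max minus min over baseline; more negative score means more quench and so TMEM16A activation or potentiation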
# CHT act confirm – human CHT activation, confirmatory screen; shares compounds with CHT allo act; CHT-expressing cells, membrane potential dye fluorescence (FDSS); % of choline EC20–EC90 response window; HEK293 expressing CHT LV-AA mutant; choline added at its EC20; activation, % at 10 µM; actives 91% (n = 2,500);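 active = primary screen active, with duplicate mean activation above negative control mean plus 3 SD, cut at about 11% in these data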
# HEK293 MP dye – activity in parental HEK293 cells lacking CHT | shares compounds with CHT allo act | membrane potential dye fluorescence (FDSS); measured after EC20 choline addition | ratio readout change at 10 µM, hits read low | actives 62% (n = 2,500) | AID 623908;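 active = duplicate-averaged ratio beyond 3 SD from buffer wells, up or down, though filed actives are nearly all decreases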
# * hit, by the source's call; i = inactive; · = no result shown. Rows were chosen to be rich in hits. Some 3.4% of all compounds tested hit in one or more screens of this group.
SMILES,VIM-2 inh,CHT block,IMP-1 inhibitor,ANO1 block,CHT allo act,ANO1 activ,CHT act confirm,HEK293 MP dye
CCOC(=O)CN1CC23C=CC(O2)C(C(=O)NC2CCCCCC2)C3C1=O (configuration not stated),-2,i,3,i,i,i,·,·
COc1ccc(-c2nnc(-c3cccnc3)o2)cc1OC,5,i,-2,i,7.5*,i,31*,-32*
Cc1c(NC(=O)C(C)OC(=O)c2cccs2)c(=O)n(-c2ccccc2)n1C (configuration not stated),-1,i,-2,i,i,i,·,·
Cc1ccccc1/C=C/c1cccc[n+]1C,0,i,-1,i,i,i,45*,-55*
O=C(CN1C(=O)NC2(CCCCCC2)C1=O)NCc1ccccc1,·,·,·,·,·,i,·,·
COc1ccccc1-c1nnc(SCC(=O)Nc2ccc(Cl)cc2Cl)o1,-3,i,-3,i,i,i,·,·
CC(NC(=O)Cn1cccc1C(=O)c1ccccc1)c1ccccc1 (configuration not stated),0,i,-2,i,i,i,·,·
O=C1N=C(N2C=CC(=C3C=CNC=C3)C=C2)/C(=C/N=NC(=O)c2ccccc2)S1,0,i,-3,i,i,i,·,·
CC(=O)Nc1sc2c(c1C#N)CCC(C)C2 (configuration not stated),2,i,-1,i,i,i,·,·
Cc1ccc(Nc2nc(-c3c(C)nc4ncccn34)cs2)cc1,-8,i,-3,i,6.7*,i,29*,i
COc1ccc(OC)c(S(=O)(=O)Nc2cc3c(cc2N2CCCC2)n(C)c(=O)c(=O)n3C)c1,-1,i,-4,i,7.2*,i,53*,-60*
Nc1c(Cl)cc(N=Nc2ccccc2)cc1Cl,·,·,·,·,·,i,·,·
Cc1cc(NC2CCCCC2)nc(N2CCOCC2)n1,0,i,-1,i,i,i,·,·
COc1cccc(N2C(=NC(=O)C3CCCO3)SC3CS(=O)(=O)CC32)c1 (configuration not stated),-3,i,-3,i,i,i,·,·
COc1cc(C(=O)Nc2sc3c(c2C(=O)NCc2ccco2)CCCC3)cc(OC)c1OC,-1,i,-6,i,7.6*,i,8,i
CCCCn1c(N)c(N(CCOC)C(=O)c2ccc(COc3ccccc3)o2)c(=O)[nH]c1=O,·,i,·,i,6.7*,i,16*,i
CCNc1nc(NC(C)C)nc(N(C#N)CCOc2ccccc2)n1,-2,i,-3,i,i,i,·,·
C[N+](C)(C)CC(=O)N1CCN(c2ccc3ccccc3n2)CC1,-2,i,-2,i,8.7*,i,79*,-63*
CC(C)c1ccc(/C=C/C2=NNC(=O)CC2)cc1,-3,i,-2,i,i,i,·,·
COc1cc(C(=O)c2ccc3c(c2)OCO3)cc(OC)c1OC,·,·,·,·,·,i,·,·
O=C(c1cccc(C(F)(F)F)c1)C1CCCN(Cc2cccn2-c2ccccn2)C1 (configuration not stated),-1,i,-4,i,12*,i,-5,i
CC(=O)c1ccc(NC(=O)CSc2ccc3nnc(-c4ccccn4)n3n2)cc1,-1,i,-1,i,i,i,49*,-46*

# Screens (PubChem)
